Consider 3 compounds from ChEMBL document CHEMBL1138606, “The discovery of tropane derivatives as nociceptin receptor ligands for the management of cough and anxiety” (Bioorg Med Chem Lett, 2009).

SMILES strings stand for the structures. The source made the active and inactive calls.

The target of series [1] is T1, Nociceptin receptor (Homo sapiens, UniProt P41146). In words: Displacement of [125I][Tyr14]nociceptin from human cloned NOP receptor expressed in CHO cells. In kind it is cell-based. A general note: Displacement assays read how much labelled ligand stays bound in the presence of the test substance.
T1 sequence (P41146 whole entry): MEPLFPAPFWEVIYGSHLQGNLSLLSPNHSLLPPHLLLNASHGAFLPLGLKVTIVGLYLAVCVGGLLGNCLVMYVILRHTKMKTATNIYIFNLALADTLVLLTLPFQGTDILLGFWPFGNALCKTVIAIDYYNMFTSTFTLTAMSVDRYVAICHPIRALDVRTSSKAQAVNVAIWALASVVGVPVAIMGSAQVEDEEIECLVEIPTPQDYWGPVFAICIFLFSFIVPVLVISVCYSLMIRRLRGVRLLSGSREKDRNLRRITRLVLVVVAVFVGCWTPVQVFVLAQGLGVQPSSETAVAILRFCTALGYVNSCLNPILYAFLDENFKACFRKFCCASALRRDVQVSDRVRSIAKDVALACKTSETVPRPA
Series [2] deals with T2, Mu-type opioid receptor (Homo sapiens, UniProt P35372). In words: Displacement of [3H]diprenorphine from human mu opioid receptor expressed in CHO cells. The series is classed as cell-based.
T2 sequence (P35372 whole entry): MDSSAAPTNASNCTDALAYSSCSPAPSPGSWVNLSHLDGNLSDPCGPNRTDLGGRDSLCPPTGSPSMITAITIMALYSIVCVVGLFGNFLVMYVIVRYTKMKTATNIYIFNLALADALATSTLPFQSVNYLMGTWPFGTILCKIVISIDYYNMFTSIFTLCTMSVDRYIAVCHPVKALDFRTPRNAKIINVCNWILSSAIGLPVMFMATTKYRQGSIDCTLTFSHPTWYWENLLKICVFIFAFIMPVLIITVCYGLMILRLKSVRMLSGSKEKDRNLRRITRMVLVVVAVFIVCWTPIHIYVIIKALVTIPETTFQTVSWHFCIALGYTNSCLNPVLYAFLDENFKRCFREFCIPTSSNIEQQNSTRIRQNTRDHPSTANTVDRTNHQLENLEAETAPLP
Series [3] has as its target T2, Mu-type opioid receptor. In words: Agonist activity at human mu opioid assessed as stimulation of GDP-induced [35S]GTPgammaS binding. The series is classed as functional. The method, boiled down:
(§1)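 Functional agonism measured as enhancement of [35S]GTPγS binding in the presence of GDP, using membranes from cells transfected with the receptor. Values are means of 2–3 experiments.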
On the technique in general: GTPγS is a poorly hydrolysed GTP analogue; its binding reports G protein activation.

The target in series [4] is Kappa-type opioid receptor (Homo sapiens, UniProt P41145). In words: Displacement of [3H]diprenorphine from human kappa opioid receptor expressed in CHO cells. In kind it is cell-based.
Sequence of Kappa-type opioid receptor (P41145 whole entry): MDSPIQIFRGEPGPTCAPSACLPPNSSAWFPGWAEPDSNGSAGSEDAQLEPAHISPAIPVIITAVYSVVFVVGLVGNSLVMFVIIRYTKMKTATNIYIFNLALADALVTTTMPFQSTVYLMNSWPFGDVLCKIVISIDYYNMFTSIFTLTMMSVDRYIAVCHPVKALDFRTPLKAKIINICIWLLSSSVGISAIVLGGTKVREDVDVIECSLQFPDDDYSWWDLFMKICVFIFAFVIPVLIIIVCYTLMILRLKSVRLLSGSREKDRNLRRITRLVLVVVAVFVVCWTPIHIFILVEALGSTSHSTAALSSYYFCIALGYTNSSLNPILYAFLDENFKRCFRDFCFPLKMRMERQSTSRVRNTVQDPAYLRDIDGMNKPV
Series [5] concerns the target Delta-type opioid receptor (Homo sapiens, UniProt P41143). In words: Displacement of [3H]diprenorphine from human delta opioid receptor expressed in CHO cells. In kind it is cell-based.
The test system of series [6] is Cavia porcellus. In words: Antitussive activity against capsaicin-induced cough in po dosed Hartley guinea pig model after 2 hrs. The series is classed as functional.
Series [7] has as its system Rattus norvegicus. In words: Anxiolytic activity in po dosed CD rats assessed as suppression of conditioned paw licking administered twice per day for 14 days measured after 2 hrs of last dose. In kind it is functional.
For series [8], the species on record is Cavia porcellus. In words: Anxiolytic activity in Dunkin-Hartley guinea pig pup assessed as reduction in number of vocalization produced due to separation measured after 2 hrs. In kind it is functional.
Series [9] has as its system Cavia porcellus. In words: Antitussive activity against capsaicin-induced cough in po dosed Hartley guinea pig model after 2 hrs in presence J113397. The series is classed as functional, organism-based.
The test system of series [10] is Cavia porcellus. In words: Antitussive activity against capsaicin-induced cough in po dosed Hartley guinea pig model after 2 hrs in presence naltrexone. In kind it is functional, organism-based.
For series [11], the system named is Cavia porcellus. In words: Antitussive activity against capsaicin-induced cough in po dosed Hartley guinea pig model after 2 hrs in presence naloxone. The series is classed as functional, organism-based.
Series [12] concerns the target T3, Cytochrome P450 2C9 (Homo sapiens, UniProt P11712). In words: Inhibition of CYP2C9 co-incubated with substrate. The series is classed as ADME.
Series [13] in a line: AUC (0 to 24 hrs) in rat at 3 mg/kg, po. In kind it is ADME, organism-based. Set-up: time < 24 hr, dose 3 mg/kg, route oral. Conditions: plasma.
Series [14] can be described thus: Cmax in rat at 3 mg/kg, po. In kind it is ADME, organism-based. Set-up: dose 3 mg/kg, route oral. Conditions: in vivo.
Series [15] can be described thus: Half life in rat at 3 mg/kg, po. The series is classed as ADME, organism-based. Set-up: dose 3 mg/kg, route oral. Conditions: in vivo.
Series [16] is described as follows: Oral bioavailability in rat at 3 mg/kg. Conditions: in vivo. In kind it is ADME, organism-based.
The nature of series [17]: Clearance in rat at 3 mg/kg, po. Conditions: in vivo. In kind it is ADME, organism-based. More on the design: dose 3 mg/kg, route oral.
The subject of series [18] is Rattus norvegicus. In words: Volume of distribution at steady state in rat at 3 mg/kg, po. The series is classed as ADME, organism-based. Set-up: dose 3 mg/kg, route oral. Conditions: in vivo.
The target of another series is Cytochrome P450 2D6 (Homo sapiens, UniProt P10635). In words: Inhibition of CYP2D6. In kind it is ADME.
Sequence of Cytochrome P450 2D6 (P10635 whole entry): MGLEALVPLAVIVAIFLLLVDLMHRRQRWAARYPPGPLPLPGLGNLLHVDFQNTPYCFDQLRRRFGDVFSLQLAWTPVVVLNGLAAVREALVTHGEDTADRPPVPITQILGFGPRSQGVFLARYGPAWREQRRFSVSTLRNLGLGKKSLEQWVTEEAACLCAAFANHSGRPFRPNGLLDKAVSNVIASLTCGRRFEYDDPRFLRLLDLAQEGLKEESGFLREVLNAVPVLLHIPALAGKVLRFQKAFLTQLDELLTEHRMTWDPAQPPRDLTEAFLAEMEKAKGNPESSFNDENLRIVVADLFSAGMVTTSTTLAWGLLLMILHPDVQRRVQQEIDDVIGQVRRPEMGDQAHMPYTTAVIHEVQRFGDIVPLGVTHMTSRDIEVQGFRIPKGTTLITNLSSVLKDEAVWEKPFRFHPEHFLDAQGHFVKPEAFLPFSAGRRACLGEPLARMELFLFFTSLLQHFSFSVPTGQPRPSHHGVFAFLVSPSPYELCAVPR
For the next series, the target named is Cytochrome P450 3A4 (Homo sapiens, UniProt P08684). In words: Inhibition of CYP3A4. The series is classed as ADME.
Sequence of Cytochrome P450 3A4 (P08684 whole entry): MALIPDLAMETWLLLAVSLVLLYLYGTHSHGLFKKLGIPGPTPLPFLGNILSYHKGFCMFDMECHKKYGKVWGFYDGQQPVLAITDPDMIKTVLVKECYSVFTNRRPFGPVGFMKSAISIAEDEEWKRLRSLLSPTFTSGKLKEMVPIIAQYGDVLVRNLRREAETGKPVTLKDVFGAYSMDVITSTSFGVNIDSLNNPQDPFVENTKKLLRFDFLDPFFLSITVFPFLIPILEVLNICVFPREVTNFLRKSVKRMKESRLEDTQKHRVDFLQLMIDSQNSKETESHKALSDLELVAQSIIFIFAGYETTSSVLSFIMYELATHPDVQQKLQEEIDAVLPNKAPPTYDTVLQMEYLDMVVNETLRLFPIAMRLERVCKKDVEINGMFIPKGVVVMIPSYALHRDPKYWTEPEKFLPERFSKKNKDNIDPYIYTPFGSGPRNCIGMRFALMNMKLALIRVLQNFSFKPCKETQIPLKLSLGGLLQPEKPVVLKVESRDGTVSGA
For series [19], the target named is T3, Cytochrome P450 2C9. In words: Inhibition of CYP2C9 pre-incubated before addition of substrate. The series is classed as ADME.
The nature of series [20]: Clearance in human hepatocytes measured per 10^6 cells. The series is classed as ADME, cell-based, Liver, Hepatocyte.
Series [21] relates to Rattus norvegicus. In words: Anxiolytic activity in po dosed CD rats assessed as suppression of conditioned paw licking administered twice per day for 14 days measured after 2 hrs of last dose in presence of […]. The series is classed as functional, organism-based.
Series [22] concerns the target T1, Nociceptin receptor. In words: Agonist activity at human NOP assessed as stimulation of GDP-induced [35S]GTPgammaS binding. In kind it is functional. The method, boiled down: as §1
In series [23] the target is T4, Nuclear receptor subfamily 1 group I member 2 (Homo sapiens, UniProt O75469).
T4 sequence (O75469 whole entry): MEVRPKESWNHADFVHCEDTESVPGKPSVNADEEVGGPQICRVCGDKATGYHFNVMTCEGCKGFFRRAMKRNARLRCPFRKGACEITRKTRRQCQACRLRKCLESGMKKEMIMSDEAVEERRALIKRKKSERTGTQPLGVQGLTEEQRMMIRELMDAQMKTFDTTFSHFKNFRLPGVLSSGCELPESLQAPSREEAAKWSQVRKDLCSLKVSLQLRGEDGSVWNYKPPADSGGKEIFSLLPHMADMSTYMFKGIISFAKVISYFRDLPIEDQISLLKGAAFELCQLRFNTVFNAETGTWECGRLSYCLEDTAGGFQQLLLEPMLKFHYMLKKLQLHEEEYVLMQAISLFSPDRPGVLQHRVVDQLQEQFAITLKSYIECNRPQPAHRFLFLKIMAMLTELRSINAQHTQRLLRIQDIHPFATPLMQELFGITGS
In words: Activity at human PXR assessed as induction of CYP3A4 activity in human hepatocytes at 1 uM relative to rifampicin. The series is classed as cell-based, Hepatocyte.

T3 sequence (P11712 whole entry): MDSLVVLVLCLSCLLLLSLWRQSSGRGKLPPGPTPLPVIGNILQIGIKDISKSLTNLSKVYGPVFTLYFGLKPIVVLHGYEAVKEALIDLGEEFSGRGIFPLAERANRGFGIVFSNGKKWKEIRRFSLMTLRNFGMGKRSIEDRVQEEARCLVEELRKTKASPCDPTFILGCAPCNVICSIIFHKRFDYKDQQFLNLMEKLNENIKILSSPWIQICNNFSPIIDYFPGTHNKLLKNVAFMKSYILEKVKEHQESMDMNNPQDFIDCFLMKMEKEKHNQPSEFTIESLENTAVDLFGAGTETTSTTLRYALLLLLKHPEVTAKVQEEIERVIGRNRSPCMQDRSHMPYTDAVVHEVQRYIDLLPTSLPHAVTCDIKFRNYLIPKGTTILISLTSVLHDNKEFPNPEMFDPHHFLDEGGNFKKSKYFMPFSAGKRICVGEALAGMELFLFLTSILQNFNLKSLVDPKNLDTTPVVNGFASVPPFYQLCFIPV
Sequence of Delta-type opioid receptor (P41143 whole entry): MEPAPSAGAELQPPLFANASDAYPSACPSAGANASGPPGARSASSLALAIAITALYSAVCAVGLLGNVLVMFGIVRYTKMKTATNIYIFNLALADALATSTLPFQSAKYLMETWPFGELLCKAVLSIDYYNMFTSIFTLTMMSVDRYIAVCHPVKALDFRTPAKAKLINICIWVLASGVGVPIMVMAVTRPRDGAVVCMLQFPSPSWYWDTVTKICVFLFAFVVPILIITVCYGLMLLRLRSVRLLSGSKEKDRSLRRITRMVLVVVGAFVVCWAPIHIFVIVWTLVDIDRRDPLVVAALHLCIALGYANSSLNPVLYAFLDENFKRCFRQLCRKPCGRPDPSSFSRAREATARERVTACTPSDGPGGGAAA

Broadly, the Ki is a measure of affinity in units of concentration, obtained from inhibition or displacement. Broadly, the EC50 is the midpoint of the concentration-response curve. By ED50 is commonly meant the midpoint of the dose-response relation. For `OC1(c2ccccc2)CC2CCC(C1)N2C(c1ccccc1Cl)c1ccccc1Cl` (configuration not stated), the Ki at Nociceptin receptor [1] worked out at 3.4 nM; on Mu-type opioid receptor [2], 22 nM; in series [4], 109 nM; in [5], 3140 nM. The EC50 at Mu-type opioid receptor [3] was 337 nM. Further, the ED50 worked out at 0.4 mg/kg in the series on Cavia porcellus [6], 1.4 mg/kg with Rattus norvegicus [7] and 0.4 mg/kg in the series filed under Cavia porcellus [8]. In addition, in the series with Cavia porcellus [9], the outcome was inactive. Besides, the outcome with Cavia porcellus [10] and in the series with Cavia porcellus [11] was Active.
What is called IC50 is the concentration that inhibits the measured activity by half. A word on the AUC(0-t): it is exposure summed from dosing to a finite time, without extrapolation to infinity. A high value points to more exposure. Usually Cmax stands for the highest concentration seen after dosing. Usually half-life stands for the time needed for the level to fall by half in the phase considered. Read a high half-life as slow decline. As a reminder, the bioavailability is dose-corrected exposure relative to a reference, in per cent. High values mean good availability, low ones poor availability. For orientation: CL/F means clearance divided by bioavailability, as obtained after extravascular dosing. In general, hepatocyte CLint refers to the rate of metabolic loss divided by the concentration. On to `NC(=O)C1(c2ccccc2)CC2CCC(C1)N2C(c1ccccc1Cl)c1ccccc1Cl` (configuration not stated), for which the IC50 at Cytochrome P450 2C9 [12] is 8000 nM; against Cytochrome P450 2D6, above 30000 nM; on Cytochrome P450 3A4, above 30000 nM; on Cytochrome P450 2C9 [19] it was 19000 nM. Besides, the ED50 in the series with Cavia porcellus [6] came out at 0.3 mg/kg; in the series on Rattus norvegicus [7], 1.4 mg/kg; in the series listed under Cavia porcellus [8], 0.4 mg/kg. For the same compound, the AUC(0-t) at 24 h in series [13] is 0.54 µM·h. Further, in series [14], the peak level (Cmax) was 80 nM. In [15], the half-life is 1.8 h. Also, the bioavailability in [16] stood at 37%. In series [17], this compound yielded a CL/F of 73 mL/min/kg. This compound also yielded a Vdss in the series on Rattus norvegicus [18] of 9.1 L/kg. In series [20], this compound showed a hepatocyte CLint of 3 µL/min/1e6 cells. Further, in the series on Rattus norvegicus [21], the outcome was inactive.
Regarding `NC(=O)C1(c2ccc(F)cc2)CC2CCC(C1)N2C(c1ccccc1Cl)c1ccccc1Cl` (configuration not stated), the Ki on Nociceptin receptor [1] came to 16 nM; at Mu-type opioid receptor [2], 126 nM; in series [4], 752 nM; in [5], 1040 nM. In addition, the EC50 on Nociceptin receptor [22] amounted to 14 nM; on Mu-type opioid receptor [3] it was 947 nM. Further, the values for the ED50 in the series with Cavia porcellus [6], in the series with Rattus norvegicus [7] and in the series listed under Cavia porcellus [8] were 0.03 mg/kg, 2.7 mg/kg and 0.2 mg/kg, respectively. Moreover, the Ratio in series [23] came to 0.27. Moreover, in series [13], the AUC(0-t) at 24 h is 1.27 µM·h. Further, in series [14], the Cmax was found to be 250 nM. In addition, in series [15], the half-life is 1.8 h. In series [16], this compound showed a bioavailability of 45%. The compound also showed a CL/F in [17] of 33 mL/min/kg. Further, in the series on Rattus norvegicus [18], the Vdss amounted to 1.8 L/kg.
